Source: ChEMBL document CHEMBL1926596, “Synthesis and antimalarial evaluation of novel isocryptolepine derivatives” (Bioorg Med Chem, 2011)
Where a name gives a salt, the structure may show the parent alone.

Tests used:
[1] = test system: Plasmodium falciparum; assay: Antimalarial activity against chloroquine-resistant Plasmodium falciparum W2mef infected in human erythrocytes assessed as inhibition of [3H]hypoxanthine incorporation after 48 hrs by beta liquid scintillation counting method; type: functional, organism-based
Procedure, shortened: (§1)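 Hydrochloride salts, from DMSO/water stocks (final DMSO <0.05%), added in triplicate to parasites cultured in RPMI 1640 HEPES with L-glutamine, gentamicin, hypoxanthine and 10% pooled human plasma at 37 °C under 3–9% oxygen. Radiolabel was added, then 48 h incubation, freeze-thaw, filtermat harvest and scintillation counting. Uninfected and infected drug-free controls were included. IC50 came from nonlinear regression of log-dose–response curves, with at least 3 separate runs.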

[2] = Selectivity index, ratio of IC50 for mouse 3T3 cells to IC50 for chloroquine-resistant Plasmodium falciparum W2mef; type: toxicity, cell-based, NIH3T3; conditions: read-out: Ratio IC50
Procedure, shortened: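 The ratio uses the W2mef antiplasmodial IC50 and the IC50 in 3T3 mouse embryonic fibroblasts. Cells were seeded 24 h earlier at 7500/well on 1% gelatine, 37 °C, 5% CO2. Serial dilutions were added in quadruplicate with a vehicle control for 48 h. MTT (1 mg/mL, 60 min, 37 °C) was solubilised in DMSO and read at 595 nm. IC50 came from nonlinear regression after DMSO correction, with at least 3 runs.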

[3] = test system: NIH3T3; assay: Cytotoxicity against mouse 3T3 cells after 48 hrs by MTT assay; type: cell-based; conditions: NIH3T3, 48 h
Procedure, shortened: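 Cells seeded at 7500 per well on 1% gelatine-coated plates 24 h before testing (37 °C, 5% CO2, humidified). Test agents given as hydrochloride salts in DMSO/water stocks, diluted in RPMI, serially diluted, added in quadruplicate, with vehicle and drug-free controls. After 48 h, MTT (1 mg/mL in RPMI) for 60 min, DMSO solubilisation, absorbance 595 nm. At least three separate runs; IC50 by non-linear regression after DMSO correction.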

[4] = test system: Plasmodium falciparum; assay: Antimalarial activity against chloroquine-sensitive Plasmodium falciparum 3D7 infected in human erythrocytes assessed as inhibition of [3H]hypoxanthine incorporation after 48 hrs by beta liquid scintillation counting method; type: functional, organism-based; procedure, shortened: as §1
[5] = test system: Plasmodium falciparum; assay: Antimalarial activity against Plasmodium falciparum K1; type: functional, organism-based

In the case of `Cn1cc2c3ccccc3nc-2c2ccc(Cl)cc21`, the IC50 [1] is reported as 316 nM, the selectivity ratio [2] is reported as 7.3 and the IC50 [3] is reported as 2260 nM. The IC50 [4] was 130 nM.

`Cc1ccc2c3cn(C)c4ccccc4c-3nc2c1` showed an IC50 [1] of 760 nM, a selectivity ratio [2] of 2.7 and an IC50 [3] of 2070 nM. It also gave an IC50 [4] of 448 nM.

For `Cn1cc2c3cc(Br)ccc3nc-2c2ccccc21`, the IC50 [1] was 184 nM, the selectivity ratio [2] was 11 and the IC50 [3] was 1970 nM. It also gave an IC50 [4] of 85 nM.

In the case of `Cn1cc2c3cc(Br)ccc3nc-2c2cc(Cl)ccc21`, the IC50 [1] is reported as 85 nM, the selectivity ratio [2] is reported as 106 and the IC50 [3] is reported as 9000 nM. It also gave an IC50 [4] of 57 nM.

In the case of `Cn1cc2c3cc(Br)ccc3nc-2c2cc(Br)ccc21`, the IC50 [1] is reported as 112 nM, the selectivity ratio [2] is reported as 23 and the IC50 [3] is reported as 2580 nM. It also gave an IC50 [4] of 127 nM.

In the case of `Cn1cc2c3cc(Br)ccc3nc-2c2ccc(Cl)cc21`, the IC50 [1] is reported as 100 nM, the selectivity ratio [2] is reported as 26 and the IC50 [3] is reported as 2640 nM. For the same compound, the IC50 [4] was 50 nM.

`Cc1cc2nc3c4ccccc4n(C)cc-3c2cc1Br` showed an IC50 [1] of 131 nM, a selectivity ratio [2] of 19 and an IC50 [3] of 2500 nM. It also gave an IC50 [4] of 62 nM.

Compound `Cn1cc2c3cc(Cl)ccc3nc-2c2ccccc21` has an IC50 [1] of 218 nM, a selectivity ratio [2] of 9.6 and an IC50 [3] of 2100 nM. The IC50 [4] was 117 nM.

`Cn1c2c3cc(Br)ccc3nc-2cc2cc(Br)ccc21` showed an IC50 [5] of 49 nM.

Work on `CCN(CC)CCCC(C)Nc1ccnc2cc(Cl)ccc12` (centres undefined) [CHLOROQUINE] yielded an IC50 [3] of 72000 nM.

For `Cn1cc2c3ccccc3nc-2c2ccccc21` [ISOCRYPTOLEPINE HYDROCHLORIDE], the IC50 [1] was 1180 nM, the selectivity ratio [2] was 1.9 and the IC50 [3] was 2190 nM. The IC50 [4] was 665 nM.

With `CCCCN(CCCC)CC(O)c1cc(Cl)cc2c1-c1ccc(Cl)cc1/C2=C/c1ccc(Cl)cc1` (centres undefined) [LUMEFANTRINE] the IC50 [1] was 56 nM.
